Tests used:
[1] = target: T1, Dopamine beta-hydroxylase (Bos taurus, UniProt P15101); assay: Compound was evaluated for the ability to bind to dopamine beta-hydroxylase of bovine
T1 sequence (P15101 whole entry): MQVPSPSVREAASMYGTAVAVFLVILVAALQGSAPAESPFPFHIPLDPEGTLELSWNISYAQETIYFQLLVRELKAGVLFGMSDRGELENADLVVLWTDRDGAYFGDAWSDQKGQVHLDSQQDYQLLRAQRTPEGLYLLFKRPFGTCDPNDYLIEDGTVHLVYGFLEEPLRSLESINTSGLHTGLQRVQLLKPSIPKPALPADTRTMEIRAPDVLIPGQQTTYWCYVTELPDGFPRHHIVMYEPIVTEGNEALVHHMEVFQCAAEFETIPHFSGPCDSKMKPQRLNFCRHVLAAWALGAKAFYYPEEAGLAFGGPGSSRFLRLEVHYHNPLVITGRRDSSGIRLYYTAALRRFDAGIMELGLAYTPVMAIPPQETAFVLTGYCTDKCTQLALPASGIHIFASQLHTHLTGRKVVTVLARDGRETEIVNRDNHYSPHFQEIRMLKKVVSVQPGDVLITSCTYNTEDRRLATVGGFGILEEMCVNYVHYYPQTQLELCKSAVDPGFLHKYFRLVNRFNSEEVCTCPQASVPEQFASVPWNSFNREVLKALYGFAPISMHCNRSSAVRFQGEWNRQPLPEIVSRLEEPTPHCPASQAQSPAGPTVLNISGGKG
Procedure, shortened: (§1)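 Purified bovine DβH (20-40 μg) was preincubated at 25 °C with varied inhibitor in 100 mM Mes/100 mM NaOAc, pH 5.0, with 0-3% DMF, 0.5 mg/mL catalase and 12 mM ascorbate. Timed aliquots went into assay mix at 37 °C, pH 5.5, with 30 mM tyramine and 12 mM ascorbate, and O2 uptake was read. Apparent kinact came from ln(activity) versus time; 1/kinact versus 1/[I] replots gave kinact and Ki.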

[2] = target: T2, Dopamine beta-hydroxylase (Bos taurus) (UniProt P15101); assay: Inactivation constant of compound was determined by using bovine dopamine beta-hydroxylase; procedure, shortened: as §1
T2 sequence (whole entry): T1 sequence (P15101 whole entry)

[3] = (§2) Partition ratio was determined by quantitating amount of compound consumed after complete inactivation of a known amount of dopamine beta-hydroxylase.
Procedure, shortened: (§3)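 Bovine DβH (15-20 μg) was fully inactivated at 25 °C with inhibitor in 125 mM Mes/125 mM NaOAc, pH 5.5, with 0.5 mg/mL catalase and 12 mM ascorbate. Inhibitor consumed was quantified by C18 HPLC (water-acetonitrile) with UV detection at each inhibitor's maximum. Controls without enzyme were run. Partition ratio is turnover/inactivation.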

[4] = Ratio of inactivation constant (Kinact) and inhibitory constant (Ki); procedure, shortened: as §1
[5] = target: T2, Dopamine beta-hydroxylase (Bos taurus); assay: as §2; procedure, shortened: as §3

Row | Compound | Ki [1] [µM] | K inact [2] [min⁻¹] | Partition ratio [3] | Ratio [4] | Partition ratio [5]
1 | NCC=C1SCCS1 | 5 | 0.15 | – | 30000 | –
2 | Oc1ccc2occc2c1 | 1900 | 0.23 | 8 | – | –
3 | C=Cc1ccc(O)cc1 [4-VINYLPHENOL] | 700 | 0.025 | 730 | – | –
4 | Oc1ccc2ccoc2c1 | 40 | 0.23 | 27 | 5750 | –

Second part, the compound after the results:

Row | Ki [1] [µM] | K inact [2] [min⁻¹] | Partition ratio [3] | Ratio [4] | Partition ratio [5] | Compound
5 | 3200 | 0.25 | 35 | – | – | Oc1cccc2ccoc12
6 | > 20000 | – | – | – | 680 | C/C=C/c1ccc(O)cc1
7 | – | – | – | 1560 | – | C=C(CN)c1ccc(O)cc1
8 | – | – | – | 3230 | – | C#CC(CN)c1ccc(O)cc1 (stereo not given)
